From ChEMBL document CHEMBL4402576, “Discovery and Development of Small-Molecule Inhibitors of Glycogen Synthase” (J Med Chem, 2020)
The source made the active and inactive calls. The rule behind the calls is not given here.

Key:
Saccharomyces cerevisiae [1] = assay: Inhibition of recombinant His-tagged yeast GYS2P expressed in Escherichia coli BL21(DE3) cells assessed as enzyme activity at 300 uM using UDPG as substrate in presence of G-6-P by 14C-glucose incorporation assay relative to control; set-up: scale not given: the % may be the effect or the level left
Homo sapiens [2] = species on record: Homo sapiens; assay: Inhibition of C-terminal 6His-tagged human GYS1 delta634S8,11N mutant assessed as enzyme activity at 300 uM using UDPG as substrate in presence of 0.4 mM G-6-P by 14C-glucose incorporation assay relative to control; set-up: scale not given: the % may be the effect or the level left
[3] = biological target: T1, Glycogen [starch] synthase, muscle (Homo sapiens) (UniProt P13807); assay: Inhibition of C-terminal 6His-tagged wild type human GYS1 assessed as enzyme activity at 300 uM using UDPG as substrate in presence of 1 mM G-6-P by 14C-glucose incorporation assay relative to control; set-up: scale not given: the % may be the effect or the level left
T1 sequence (whole entry): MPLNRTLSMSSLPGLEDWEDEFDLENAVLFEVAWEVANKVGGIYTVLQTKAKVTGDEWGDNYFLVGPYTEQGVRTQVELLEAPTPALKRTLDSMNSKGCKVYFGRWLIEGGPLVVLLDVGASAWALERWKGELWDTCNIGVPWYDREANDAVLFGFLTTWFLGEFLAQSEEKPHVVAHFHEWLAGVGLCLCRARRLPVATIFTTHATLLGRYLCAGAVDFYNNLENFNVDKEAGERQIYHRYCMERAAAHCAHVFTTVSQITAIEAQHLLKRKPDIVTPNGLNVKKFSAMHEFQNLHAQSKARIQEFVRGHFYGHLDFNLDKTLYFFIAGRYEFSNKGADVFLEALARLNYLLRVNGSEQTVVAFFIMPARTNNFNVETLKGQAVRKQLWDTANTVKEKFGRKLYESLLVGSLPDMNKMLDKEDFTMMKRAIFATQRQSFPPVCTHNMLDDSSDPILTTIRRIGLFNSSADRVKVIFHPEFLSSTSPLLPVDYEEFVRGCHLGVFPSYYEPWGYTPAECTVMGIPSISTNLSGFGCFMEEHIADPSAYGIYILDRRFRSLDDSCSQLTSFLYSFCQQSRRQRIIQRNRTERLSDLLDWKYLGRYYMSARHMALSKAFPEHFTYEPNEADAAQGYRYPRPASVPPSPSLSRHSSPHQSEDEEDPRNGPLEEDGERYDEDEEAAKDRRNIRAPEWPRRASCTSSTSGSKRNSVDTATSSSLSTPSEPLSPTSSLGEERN

Homo sapiens [4] = species on record: Homo sapiens; assay: Inhibition of C-terminal 6His-tagged human GYS1 delta634S8,11N mutant assessed as enzyme activity at 20 uM using UDPG as substrate in presence of 0.4 mM G-6-P by 14C-glucose incorporation assay relative to control; set-up: scale not given: the % may be the effect or the level left
Saccharomyces cerevisiae [5] = assay: Inhibition of recombinant His-tagged yeast GYS2P expressed in Escherichia coli BL21(DE3) cells assessed as enzyme activity at 20 uM using UDPG as substrate in presence of G-6-P by 14C-glucose incorporation assay relative to control; set-up: scale not given: the % may be the effect or the level left
[6] = biological target: T1, Glycogen [starch] synthase, muscle (Homo sapiens); assay: Inhibition of C-terminal 6His-tagged wild type human GYS1 assessed as enzyme activity at 20 uM using UDPG as substrate in presence of 1 mM G-6-P by 14C-glucose incorporation assay relative to control; set-up: scale not given: the % may be the effect or the level left
[7] = biological target: T1, Glycogen [starch] synthase, muscle (Homo sapiens); assay: Inhibition of glycogen synthase in human HEK293 cell lysates overexpressing mouse PTG at 100 uM using 0.2 mM UDPG as substrate in presence of 1 mM G-6-P by 14C-glucose incorporation assay relative to control; type: subcellular; settings: Lysate
Outline: (§1)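 Lysates came from HEK293 cells stably expressing PTG (5.5 mM glucose αMEM, 10% FBS, hygromycin) or from Rat-1 cells (25 mM glucose DMEM, 10% FBS), grown 3–4 days to confluency. Cells were lysed by freezing, scraping and sonication in Tris/EDTA/EGTA/NaF buffer with protease inhibitors and Triton. Assays used 0.15 mg/mL (HEK293-PTG) or 0.75 mg/mL (Rat-1) lysate in 50 mM Tris-HCl pH 7.8 with 6.7 mg/ml glycogen and 2% DMSO. Read-out was [14C]glucose incorporation relative to DMSO control, in triplicate.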

[8] = biological target: T2, Glycogen [starch] synthase, muscle (Homo sapiens, UniProt P13807); assay: Inhibition of C-terminal 6His-tagged wild type human GYS1 using UDPG as substrate in presence of 1 mM G-6-P by 14C-glucose incorporation assay
T2 sequence (P13807 whole entry): T1 sequence (whole entry)
Outline: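 Full-length wild-type hGYS1 with C-terminal 6×His tag in place of the intein-chitin binding domain, Ni-NTA purified. Glucose transfer from UDP-[14C]glucose into glycogen with 0.2 mM UDPG and 1 mM G6P. Controls contained 2% (v/v) DMSO. IC50 was fitted by four-parameter logistic. Values are mean ± SEM of at least three independent experiments in duplicate.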

[9] = biological target: T3, Glycogen [starch] synthase, muscle (Rattus norvegicus) (UniProt A2RRU1); assay: Inhibition of glycogen synthase in rat-1 fibroblast cell lysates at 100 uM using 0.2 mM UDPG as substrate in presence of 1 mM G-6-P by 14C-glucose incorporation assay relative to control; type: subcellular; settings: Lysate; outline: as §1
T3 sequence (whole entry): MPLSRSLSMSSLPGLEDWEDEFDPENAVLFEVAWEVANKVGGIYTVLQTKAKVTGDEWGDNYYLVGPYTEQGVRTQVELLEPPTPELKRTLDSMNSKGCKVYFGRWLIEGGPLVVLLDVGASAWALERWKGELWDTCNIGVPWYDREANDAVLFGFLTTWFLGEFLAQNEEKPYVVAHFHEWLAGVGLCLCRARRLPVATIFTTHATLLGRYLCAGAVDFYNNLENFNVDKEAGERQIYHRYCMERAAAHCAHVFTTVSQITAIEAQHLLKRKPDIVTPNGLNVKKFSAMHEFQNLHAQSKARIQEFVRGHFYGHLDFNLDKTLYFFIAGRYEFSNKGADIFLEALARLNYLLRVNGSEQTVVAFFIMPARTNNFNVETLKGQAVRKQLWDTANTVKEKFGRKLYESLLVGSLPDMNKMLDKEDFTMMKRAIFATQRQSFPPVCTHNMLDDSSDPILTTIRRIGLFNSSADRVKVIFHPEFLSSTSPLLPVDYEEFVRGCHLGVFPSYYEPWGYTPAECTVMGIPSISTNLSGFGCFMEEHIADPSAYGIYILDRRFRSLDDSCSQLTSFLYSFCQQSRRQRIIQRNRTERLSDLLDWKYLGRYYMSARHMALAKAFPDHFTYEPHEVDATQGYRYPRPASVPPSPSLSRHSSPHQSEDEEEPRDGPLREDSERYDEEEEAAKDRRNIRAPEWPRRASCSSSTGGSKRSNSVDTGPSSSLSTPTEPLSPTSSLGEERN

[10] = biological target: T3, Glycogen [starch] synthase, muscle (Rattus norvegicus); assay: Inhibition of glycogen synthase in rat-1 fibroblast cell lysates at 100 uM using 0.2 mM UDPG as substrate in presence of 1 mM G-6-P by 14C-glucose incorporation assay; type: subcellular; settings: Lysate; outline: as §1
[11] = biological target: T1, Glycogen [starch] synthase, muscle (Homo sapiens); assay: Inhibition of glycogen synthase in human HEK293 cell lysates overexpressing mouse PTG at 100 uM using 0.2 mM UDPG as substrate in presence of 1 mM G-6-P by 14C-glucose incorporation assay; type: subcellular; settings: Lysate; outline: as §1
[12] = Competitive inhibition of recombinant His-tagged yeast GYS2P expressed in Escherichia coli BL21(DE3) cells using UDPG as substrate in presence of G-6-P by 14C-glucose incorporation based Michaelis-Menton plot analysis; set-up: species or system Saccharomyces cerevisiae
Outline: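 Ni-NTA then Q-Sepharose purified enzyme (5 μg/ml) assayed by radiolabelled glucose transfer from UDPG into glycogen. UDPG varied 0.2–8 mM with 7.2 mM G6P, covaried against fixed inhibitor levels, 2% (v/v) DMSO throughout. Data fitted to competitive, non-competitive and uncompetitive models, chosen by goodness-of-fit and residuals. Ki given as mean ± SEM of three independent experiments in duplicate.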

Activity (Homo sapiens [2]) [%] | Activity [3] [%] | Activity (Homo sapiens [4]) [%] | Activity [6] [%] | IC50 [8] [µM] | SMILES | Activity (Saccharomyces cerevisiae [1]) [%] | Activity (Saccharomyces cerevisiae [5]) [%] | also measured
94.4 | > 95 |  |  |  | c1ccc(-c2ncn(CCc3c[nH]cn3)c2-c2ccncc2)cc1 | 72.7 |  | 
 |  | 87.9 | > 95 |  | Oc1ccc(-c2n[nH]c(C(F)(F)F)c2-c2ccc(Cl)cc2)c(O)c1 |  | > 95 | 
 |  | 40.3 | 81.4 |  | Oc1ccc(-c2n[nH]c(C(F)(F)F)c2-c2ccc(OC(F)(F)F)cc2)c(O)c1O |  | 91.6 | 
 |  | 11.7 | 47.8 | 14.1 | Oc1ccc(-c2n[nH]c(C(F)(F)F)c2-c2ccc(F)cc2)c(O)c1O |  | 45.7 | inhibition [7]: > 30%; inhibition [9]: > 30%
40.1 | 58.9 |  |  | 384 | O=C(O)CCc1ccc(-c2ccccc2)n1-c1ccc(O)cc1 | 40.1 |  | inhibition [10]: inactive; inhibition [11]: inactive
 |  | 89 | 94 |  | Cc1[nH]nc(-c2ccc(O)c(O)c2O)c1-c1ccc(F)cc1 |  | > 95 | 
72.1 | 87.5 |  |  |  | O=C(O)CCc1ccc(-c2ccccc2)n1-c1ccc(F)cc1 | 84.7 |  | 
6.47 | 4.34 | > 95 | 91.8 | 52.9 | Cc1[nH]nc(-c2ccc(O)c(O)c2O)c1-c1ccc(Cl)cc1 | 3.52 | > 95 | 
93.3 | > 95 |  |  |  | CN1CCCC1CCn1cnc(-c2ccccc2)c1-c1ccncc1 (stereo unspecified) | > 95 |  | 
 |  | 23 | 22.6 | 9.82 | Oc1ccc(-c2c[nH]nc2-c2ccc(O)c(O)c2O)cc1 |  | 6.21 | 
 |  | 11.8 | 47.5 | 19.8 | Oc1ccc(-c2n[nH]c(C(F)(F)F)c2-c2ccc(Cl)cc2)c(O)c1O |  | 51.5 | inhibition [7]: > 30%; inhibition [9]: > 30%
 |  |  | 52.5 | 19.5 | Oc1ccc(-c2n[nH]cc2-c2ccc(Cl)c(Cl)c2)c(O)c1O |  |  | 
 |  | 85 | 66.8 | 34 | O=[N+]([O-])c1ccc(-c2c[nH]nc2-c2ccc(O)c(O)c2O)cc1 |  | 78.4 | 
 |  | 8.14 | 42 | 10.1 | N#Cc1ccc(-c2c(-c3ccc(O)c(O)c3O)n[nH]c2C(F)(F)F)cc1 |  | 51.2 | 
84.3 | > 95 |  |  |  | Cc1ccc(-c2ccccc2)n1-c1ccc(O)cc1 | 79.7 |  | 
> 95 | > 95 |  |  |  | Oc1ccc(-c2c(-c3ccccc3)ncn2CCCn2ccnc2)cc1 | 94.8 |  | 
 |  | 92.7 | 89.2 |  | O=[N+]([O-])c1ccc(-c2c(-c3ccc(O)cc3O)n[nH]c2C(F)(F)F)cc1 |  | 82.3 | 
56.6 | 93.4 |  |  |  | Oc1ccc(-c2c(-c3ccccc3)ncn2CCc2c[nH]cn2)cc1 | 66.6 |  | 
50.6 | 84 |  |  |  | COc1ccc(-c2ccc(CCC(=O)O)n2-c2ccc(O)cc2)cc1 | 34.5 |  | 
 |  |  |  |  | O=c1ccn([C@@H]2O[C@H](COP(=O)(O)OP(=O)(O)O)[C@@H](O)[C@H]2O)c(=O)[nH]1 [URIDINE_DIPHOSPHATE] |  |  | Ki [12]: 350 µM
 |  | 5.68 | 47.2 | 16.4 | Oc1ccc(-c2n[nH]c(C(F)(F)F)c2-c2ccccc2)c(O)c1O |  | 51.8 | 
 |  | 81.7 | 84.7 |  | Cc1[nH]nc(-c2ccc(O)c(O)c2O)c1-c1ccc(Cl)c(Cl)c1 |  | > 95 | 
 |  | 5.28 | 12.2 | 13.7 | Oc1ccc(-c2n[nH]c(C(F)(F)F)c2-c2ccc(Cl)c(Cl)c2)c(O)c1O |  | 47.4 | 
> 95 | > 95 |  |  |  | Oc1ccc(-n2c(-c3ccccc3)ccc2-c2ccccc2)cc1 | 86 |  | 
40.6 | 78.7 |  |  |  | NC(=O)c1ccc(-n2c(CCC(=O)O)ccc2-c2ccccc2)cc1 | 49.3 |  | 
 |  | > 95 | 80.1 |  | COC(=O)c1ccc(-c2c(-c3ccc(O)c(O)c3O)n[nH]c2C)cc1 |  | 90.6 | 
 |  | 74.2 | 78.4 | 72.4 | Oc1ccc(-c2c(-c3cc(F)c(O)cc3O)n[nH]c2C(F)(F)F)cc1 |  | 65.2 | 
 |  | 10.5 | 1.43 | 6.54 | O=[N+]([O-])c1ccc(-c2c(-c3ccc(O)c(O)c3O)n[nH]c2C(F)(F)F)cc1 |  | 18.8 | inhibition [7]: > 30%; inhibition [9]: > 30%
 |  | 25.2 | 84.7 |  | Oc1ccc(-c2n[nH]cc2-c2ccccc2)c(O)c1O |  | > 95 | 
